MrgX1 antagonist – human MrgX1 receptor antagonism, primary screen. 310,000 tested, 1.3% active. B-score at 10 µM. Q96LB2. MRGX1-HEK293 calcium flux, Fluo-4, BAM8-22 antagonism; stronger effect = lower value. AID 588676;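 active = calcium-response B-score plate-corrected more than 3 library SD below zero, starting fluorescence within 5 deviations, no agonist response on first addition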;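 also: peak minus trough fluorescence over baseline after final BAM8-22 challenge near maximal dose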
Target sequence (Q96LB2 whole entry, looked up): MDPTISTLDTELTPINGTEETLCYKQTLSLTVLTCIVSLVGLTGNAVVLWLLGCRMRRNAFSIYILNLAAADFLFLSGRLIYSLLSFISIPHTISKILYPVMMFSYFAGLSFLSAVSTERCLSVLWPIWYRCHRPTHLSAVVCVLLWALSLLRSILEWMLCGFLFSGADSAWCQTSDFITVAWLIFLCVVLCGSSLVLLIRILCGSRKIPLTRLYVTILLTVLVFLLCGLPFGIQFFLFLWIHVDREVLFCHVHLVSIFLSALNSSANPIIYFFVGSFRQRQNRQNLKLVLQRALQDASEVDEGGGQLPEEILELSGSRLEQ
MrgX1 allo act – human MrgX1 positive allosteric modulation, primary screen; Q96LB2; MrgX1-HEK293, Fluo-4 calcium flux, FDSS; stronger effect = higher value; B-score at 10 µM; 310,000 tested, 0.63% active;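 active = plate-corrected calcium response at least 3 library SD above typical, normal starting fluorescence, not activating the receptor alone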;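 also: compound read alongside a low EC10 to EC30 dose of BAM8-22 agonist; peak minus trough fluorescence over baseline measured at the second addition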
RGS4 pot – RGS4 potentiation or activation; HEK293 M3R/inducible RGS4, carbachol calcium flux Fluo4; stronger effect = lower value; B-score at 10 µM; 310,000 tested, 0.92% active;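 active = B-score of the integrated calcium signal more than 4 SD below the library mean, with starting fluorescence not abnormally high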;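 also: negative B-score means reduced calcium response which marks RGS4 activation or potentiation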
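Test system: HEK293 cells with stable M3R and inducible RGS4; also added: carbachol at ECmax as muscarinic agonist stimulus; schedule: dye loading 30 min 37 °C, buffer rest 30 min RT; technique: kinetic calcium fluorescence imaging with Fluo4-AM dye, 2 µM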
MrgX1 ag – agonists of human MrgX1 receptor. MrgX1-HEK293 cells, Fluo-4 calcium fluorescence, agonist mode; stronger effect = higher value. 310,000 tested, 0.44% active. B-score at 10 µM;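 active = calcium response B-score plate-corrected fluorescence ratio at least 3 library SD, with starting fluorescence B-score inside 5 SD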
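Assay system: stable human MrgX1 HEK293 cell line. Quantity: 15,000 cells per well. Schedule: cells plated overnight, dye loaded 0.5 h 37 °C, 0.5 h room temperature. Detection: Fluo-4 NW calcium-flux fluorescence, kinetic read. Read-out basis: peak-minus-minimum fluorescence over baseline, converted to B scores. Control set: positive and negative control wells on each plate.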
RGS4 block – human RGS4 inhibition; 310,000 tested, 0.45% active; HEK293 M3R/RGS4 inducible, Fluo-4 calcium flux; stronger effect = higher value; triggered by carbachol at its EC20; AID 463165; P49798; B-score at 10 µM;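 active = B-score, a plate-corrected calcium signal, over three deviations above library mean, with baseline fluorescence within five deviations of library mean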;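 also: RGS4 expression induced by doxycycline in cells with stable M3 receptor; B-score is computed from the integrated fluorescence ratio over baseline after carbachol; higher B-score means a larger calcium signal and so more RGS4 inhibition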
Target sequence (P49798 whole entry, looked up): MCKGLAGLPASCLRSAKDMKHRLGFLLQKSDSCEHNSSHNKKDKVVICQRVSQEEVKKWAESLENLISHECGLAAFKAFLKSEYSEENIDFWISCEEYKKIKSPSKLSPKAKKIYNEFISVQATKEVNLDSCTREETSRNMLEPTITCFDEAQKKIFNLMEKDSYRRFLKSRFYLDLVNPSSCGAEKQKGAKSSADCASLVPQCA
MrgX1 ant reconf – confirmation of human MrgX1 receptor antagonists; shares compounds with MrgX1 antagonist; MrgX1-HEK293, BAM8-22 calcium flux, Fluo-4; stronger effect = lower value; remaining BAM8-22 calcium response % of control (stronger effect = lower value), % at 10 µM; 2,300 tested, 19% active;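 active = remaining agonist calcium response no higher than 100% minus 3 SD of agonist-only control wells, with starting fluorescence near control levels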;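 also: agonist BAM8-22 given at a near maximal EC90 to ECmax level; peak minus minimum fluorescence divided by baseline after agonist addition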
HEK293 Ca flux – activity in parental HEK293 cells lacking MrgX1; shares compounds with MrgX1 antagonist; 4,000 tested, 2% active; Fluo-4 calcium fluorescence, FDSS; fluorescence ratio F(max-min)/F0 at 10 µM;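 active = duplicate-averaged calcium fluorescence ratio at least three times the standard deviation of buffer wells, a nonspecific response in parental cells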
HEK293 Ca counter – counter-screen for MrgX1 allosteric activators: effect in parental HEK293 cells; shares compounds with MrgX1 antagonist; parental HEK293 calcium flux, Fluo-4 fluorescence ratio; stronger effect = higher value; fluorescence ratio F(max-min)/F0 at 10 µM; 4,000 tested, 0.4% active; AID 624114;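 active = calcium fluorescence ratio, averaged over duplicates, at least 3 SD of the buffer-well ratio, meaning a nonspecific response in receptor-free cells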;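 also: untransfected parental HEK293 lacking MrgX1 used as counterscreen for MrgX1 allosteric activators; fluorescence change taken during the second addition on a kinetic imager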
HEK293 Ca cntr2 – activity in parental HEK293 cells lacking MrgX1 receptor; shares compounds with MrgX1 antagonist; Fluo-4 calcium fluorescence (FDSS); stronger effect = higher value; fluorescence ratio F(max-min)/F0 at 10 µM; 4,000 tested, 8.7% active;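 active = calcium fluorescence ratio at least three times the spread of buffer wells, meaning a non-specific response in parental cells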
* hit, by the source's call; i = inactive; x = no result given. Sampled rows, rich in hits. Any-hit rate of the full collection: about 3.5%.

SMILES	MrgX1 antagonist	MrgX1 allo act	RGS4 pot	MrgX1 ag	RGS4 block	MrgX1 ant reconf	HEK293 Ca flux	HEK293 Ca counter	HEK293 Ca cntr2
Cc1ccc(S(=O)(=O)N(C)CC(=O)Nc2nnc(CC(C)C)s2)cc1	i	i	i	i	i	x	x	x	x
COc1c2c(nc3ccccc13)OC(C(C)(O)CO)C2 (stereo unspecified)	-6.89*	i	i	i	i	i	i	i	i
CCC(C)(C)n1nnnc1C(c1ccc2ncccc2c1)N1CCCC(C)C1 (stereo unspecified)	-6.33*	i	i	i	i	i	i	i	i
COc1ccc(Cc2nc(C)cc(Cl)n2)cc1[N+](=O)[O-]	i	i	i	i	i	x	x	x	x
CC(=O)Nc1ccc(S(=O)(=O)N2CCCC(C(=O)N3CCN(c4ccccc4)CC3)C2)cc1 (stereo unspecified)	i	i	i	i	i	x	x	x	x
CC(=O)c1ccc(-c2ccc(C(=O)NCC(c3ccc(F)cc3)N3CCOCC3)o2)cc1 (stereo unspecified)	-7.97*	i	i	i	i	60.4%*	i	i	i
O=C(NCCSCc1ccco1)Nc1cc(Cl)cc(Cl)c1	-5.38*	i	i	i	i	67.7%*	i	i	i
O=C(O)c1ccc(S(=O)(=O)N(CCc2ccccc2)Cc2ccc(Cl)cc2)cc1	i	i	i	i	i	x	x	x	x
Cc1ccc(CNC(=O)N[C@@H](Cc2ccccc2)C(=O)O)cc1	-7.17*	i	i	i	i	i	i	i	i
CCOC(=O)C1(Cc2ccccc2)CCN(Cc2cnn(-c3ccccc3)c2)CC1	-6.02*	i	i	i	i	73.0%*	i	i	i
CCCN(CCC)S(=O)(=O)c1ccc(C(=O)Nc2ccc(S(=O)(=O)Nc3nnc(CC)s3)cc2)cc1	i	i	i	i	i	x	x	x	x
CCCN1C2CCCC1CC(NC(=S)Nc1cc(C)cc(C)c1)C2 (stereo unspecified)	-5.98*	i	i	i	i	i	i	i	i
Cc1ccc(S(=O)(=O)N2CCN(C(=O)c3sccc3-c3ccccc3)CC2)cc1	-5.4*	i	i	i	i	i	i	i	i
COc1cccc(/C=N/Nc2ncnc(Cl)c2N)c1O	i	i	i	i	i	x	x	x	x
c1ccc(-c2nc(-c3ccncc3)no2)cc1	-7.63*	i	i	i	i	i	i	i	i
COc1ccc(-c2csc3ncnc(NCCO)c23)cc1	i	i	i	i	i	x	x	x	x
Nc1c(C(=O)NC2CCCC2)sc2nc(-c3cccs3)ccc12	-4.74*	i	i	i	i	i	i	i	i
COc1cccc(CN(C)C(=O)c2cc(COc3ccc4ncccc4c3)on2)c1	-6.63*	i	i	i	i	69.2%*	i	i	i
Cc1c(C#N)c2ccccc2n1CC(=O)NCC1CCCO1 (stereo unspecified)	-5.08*	i	i	i	i	i	i	i	i
COc1cc(C=Nc2ccccc2C(=O)Nc2ccccc2)cc(OC)c1OC	-5.52*	i	i	i	i	i	i	i	i
CCOC(=O)C1CCN(C(=O)Cn2c(=O)oc3cc(S(=O)(=O)N4CCCC4)ccc32)CC1	-5.08*	i	i	i	i	i	i	i	i
COc1ccc(C2C(C#N)=C(N)OC3=C2C(=O)CC(C)(C)C3)c([N+](=O)[O-])c1OC (stereo unspecified)	i	i	i	i	i	x	x	x	x
Cc1ccc(C2C3=C(CCCC3=O)N=C3c4ccccc4C(=O)C32)cc1 (stereo unspecified)	-16.2*	i	i	i	i	i	i	i	i
Cc1ccc2c(CC(=O)NNC(=O)c3ccccc3O)coc2c1	i	i	i	i	i	x	x	x	x
O=C(O)c1ccccc1CSc1ncn[nH]1	-8.32*	i	i	i	i	i	i	i	i
SMILES	MrgX1 antagonist	MrgX1 allo act	RGS4 pot	MrgX1 ag	RGS4 block	MrgX1 ant reconf	HEK293 Ca flux	HEK293 Ca counter	HEK293 Ca cntr2
CCOC(=O)CCC(=O)O[C@H]1[C@H](O[C@@H]2[C@@H](C)[C@H](O[C@H]3C[C@@](C)(OC)[C@@H](O)[C@H](C)O3)[C@@H](C)C(=O)O[C@H](CC)[C@@](C)(O)[C@H](O)[C@@H](C)C(=O)[C@H](C)C[C@@]2(C)O)O[C@H](C)C[C@@H]1N(C)C	-10.6*	i	i	i	i	i	i	i	i
CCOC(=O)c1ccccc1NC(=O)C1CC(=O)N(c2ccccc2)C1 (stereo unspecified)	i	i	i	i	i	x	x	x	x
COc1cccc(OC)c1OCCCCN1CCC(Cc2ccccc2)CC1	i	i	i	i	i	x	x	x	x
O=C(Cn1c(NCCO)nc2ccccc21)NCC1CCCO1 (stereo unspecified)	-4.71*	i	i	i	i	i	i	i	i
Cc1nnc(N(C)C(=O)c2ccncc2)s1	i	i	i	i	i	x	x	x	x
CCOC(=O)c1cc(-c2ccccc2)n(Cc2cc(CC)no2)n1	-5.51*	i	i	i	i	i	i	i	i
Cc1ccc(NC(=O)[C@@H]2CCC(=O)N2C2OC(=O)c3ccccc32)cc1Cl (stereo partly specified)	i	i	i	i	i	x	x	x	x
CC[N+](C)(CC)CCOC(=O)C(O)(c1ccccc1)C1CCCCC1 (stereo unspecified)	i	i	i	i	i	x	x	x	x
COc1ccccc1CNC(=O)C(=O)NCC1CCCN1S(=O)(=O)c1cccs1 (stereo unspecified)	-4.77*	i	i	i	i	82.8%*	i	i	i
Nc1nc(CN2CCCCCC2)nc(Nc2ccccc2)n1	i	i	i	i	i	x	x	x	x
CC(=O)c1cccc(NC(=O)Nc2ccc3c(c2)N(C)C(=O)CS3)c1	-9.01*	i	i	i	i	3.0%*	i	i	i
CCN1CCCC1CNC(=O)c1cc(OC)c(OC)c(OC)c1 (stereo unspecified)	i	i	i	i	i	x	x	x	x
